From ChEMBL document CHEMBL3351994, “Synthesis and biological evaluation of novel millepachine derivatives as a new class of tubulin polymerization inhibitors” (J Med Chem, 2014)

Columns and labels:
HepG2 = assay: Antiproliferative activity against human HepG2 cells assessed as inhibition of cell proliferation after 48 hrs by MTT assay; type: functional, cell-based; details: Homo sapiens, HepG2, 48 h
Method in brief: (§1)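 Cells grown at 37 °C in humidified 5% CO2. K562, C26 and HCT lines in RPMI-1640; other lines in DMEM; both media with 10% FBS, penicillin and streptomycin. 1000 cells/well seeded, incubated overnight, then compound at various doses for 48 h. MTT added for 4 h, formazan dissolved in DMSO, absorbance read at 590 nm. IC50 from dose–response curves, mean ± SEM of at least three independent experiments.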

A-375 = assay: Antiproliferative activity against human A375 cells assessed as inhibition of cell proliferation after 48 hrs by MTT assay; type: functional, cell-based; details: A-375, 48 h; method in brief: as §1
K562 = assay: Antiproliferative activity against human K562 cells assessed as inhibition of cell proliferation after 48 hrs by MTT assay; type: functional, cell-based; details: K562, 48 h; method in brief: as §1
MCF7 = assay: Antiproliferative activity against human MCF7 cells assessed as inhibition of cell proliferation after 48 hrs by MTT assay; type: functional, cell-based; details: MCF7, 48 h; method in brief: as §1
[1] = Antiproliferative activity against human ES2 cells assessed as inhibition of cell proliferation after 48 hrs by MTT assay; type: functional, cell-based; details: ES-2, 48 h
[2] = Antiproliferative activity against mouse C26 cells assessed as inhibition of cell proliferation after 48 hrs by MTT assay; type: functional, cell-based; details: C26, 48 h; method in brief: as §1
[3] = Antiproliferative activity against human HCT15 cells assessed as inhibition of cell proliferation after 48 hrs by MTT assay; type: functional, cell-based; details: HCT-15, 48 h; method in brief: as §1
U-251 = assay: Antiproliferative activity against human U251 cells assessed as inhibition of cell proliferation after 48 hrs by MTT assay; type: functional, cell-based; details: U-251, 48 h; method in brief: as §1
[4] = Antiproliferative activity against human HCT116 cells assessed as inhibition of cell proliferation after 48 hrs by MTT assay; type: functional, cell-based; details: HCT-116, 48 h
[5] = Antiproliferative activity against human DLD1 cells assessed as inhibition of cell proliferation after 48 hrs by MTT assay; type: functional, cell-based; details: DLD-1, 48 h; method in brief: as §1
[6] = Antiproliferative activity against human A2780S cells assessed as inhibition of cell proliferation after 48 hrs by MTT assay; type: functional, cell-based; details: A2780, 48 h
Method in brief: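 Cells grown in DMEM with 10% FBS, penicillin/streptomycin at 37 °C, 5% CO2. 1000 cells/well seeded, incubated overnight, then exposed to various doses for 48 h. MTT added for 4 h, formazan dissolved in DMSO, absorbance read at 590 nm. IC50 = concentration inhibiting proliferation by 50%, mean ± SEM of dose–response curves from at least three independent experiments.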

NCI-H358 = assay: Antiproliferative activity against human NCI-H358 cells assessed as inhibition of cell proliferation after 48 hrs by MTT assay; type: functional, cell-based; details: NCI-H358, 48 h; method in brief: as §1
AGS = assay: Antiproliferative activity against human AGS cells assessed as inhibition of cell proliferation after 48 hrs by MTT assay; type: functional, cell-based; method in brief: as §1
[7] = Toxicity in iv dosed BALB/c mouse; type: organism-based; details: in vivo
Method in brief: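 Maximum tolerated dose in BALB/c mice (SPF, 18−22 g, 6−8 weeks, half female and half male). Graded doses given intravenously, n = 4 per dose. Survival and adverse effects recorded every other day after dosing. MTD defined as the largest dose given before one death occurs.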

[8] = Solubility in PBS solution by nephelometry; type: physicochemical
Method in brief: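 Maximum soluble concentration in PBS, determined by nephelometry.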

Row | SMILES | IC50 (HepG2) | IC50 (A-375) | IC50 (K562) | also measured
1 | COc1ccc(/C=C/C(=O)c2ccc(OC)c3c2OC(C)(C)C=C3)cc1NC(N)=O | 1640 nM | 1990 nM | 1540 nM | 
2 | COc1ccc(/C=C/C(=O)c2ccc(OC)c3c2OC(C)(C)C=C3)cc1NC(=O)C(C)C | 830 nM | 530 nM | 570 nM | 
3 | COc1cc2c(c(OC)c1OC)-c1ccc(OC)c(=O)cc1[C@@H](NC(C)=O)CC2 [COLCHICINE] | 42 nM | 12 nM | 16 nM | IC50 (MCF7): 58 nM; IC50 [1]: 18 nM; IC50 [2]: 344 nM; IC50 [3]: 16 nM; IC50 (U-251): 20 nM; IC50 [4]: 15 nM; IC50 [5]: 11 nM; IC50 [6]: 4 nM; IC50 (NCI-H358): 4 nM; IC50 (AGS): 9 nM
4 | COc1ccc(/C=C/C(=O)c2ccc(OC)c3c2OC(C)(C)C=C3)cc1N.O=S(=O)(O)O |  |  |  | MTD [7]: 200 mg/kg; solubility kinetic [8]: 58 µg/mL
5 | COc1ccc(/C=C/C(=O)c2ccc(OC)c3c2OC(C)(C)C=C3)cc1N(CC=C(C)C)CC=C(C)C | > 2000 nM | > 2000 nM | 1500 nM | 
6 | CCC(=O)Nc1cc(/C=C/C(=O)c2ccc(OC)c3c2OC(C)(C)C=C3)ccc1OC | 910 nM | 920 nM | 800 nM | 
